Test results as given in paper PMC5051546 (ACS chemical neuroscience, 2016).
Non-standard residues stand in square brackets, D forms with d. Residues, ends and D or L forms follow the SMILES beside them.

Columns and labels:
Aβ(1–40) aggregates [1] = target: T1, Aβ(1–40) aggregates (Homo sapiens, UniProt P05067); test: Dynamic light scattering; assay type: biochemical; settings: 28 μM Aβ, 1.4 μM peptide; 37 °C; 2 h; z-averaged hydrodynamic diameter; Aβ alone 400 nm after 2 h
Aβ(1–40) aggregates [2] = target: T1, Aβ(1–40) aggregates; test: Nanoparticle tracking analysis; assay type: biochemical
Summary of the method: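 Aβ(1-40) stock prepared by dissolving in 50% acetonitrile, relyophilizing, and reconstituting in urea/glycine buffer at 12 mg/mL. Samples: 28 µM Aβ alone or with 1.4 µM test peptide, or peptide alone. Nanosight LM10, 405 nm laser, video capture started immediately. One 60-s video per time point over 2 h, room temperature, camera level 13. Buffers 0.02 µm-filtered. Number concentration taken from the instrument-defined scattering volume. Only particles above ~30 nm are detected.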

[3] = Solubility of lyophilized peptide in PBS or water; assay type: physicochemical
[4] = target: Aβ(1–40) fibril formation (Homo sapiens, UniProt P05067); test: Thioflavin T; assay type: biochemical; settings: 28 μM Aβ, 1.4 μM peptide; PBSA, 37 °C, up to 48 h; three replicates
Summary of the method: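 Aβ(1-40) stock in urea/glycine buffer, previously relyophilized from 50% acetonitrile. 28 µM Aβ incubated in PBSA at 37 °C alone or with 2.8, 1.4 or 0.28 µM test peptide. At 1 or 4, 24 and 48 h, aliquots mixed with 10 µM ThT in PBS. Excitation 440 nm, emission scanned 460–500 nm. Three serial spectra averaged, ThT/PBS background subtracted, 480 nm intensity compared.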

Aβ(1–40) fibrils = Aβ(1–40) fibrils (Homo sapiens, UniProt P05067); test: Transmission electron microscopy; assay type: biochemical; settings: 28 μM Aβ + 1.4 μM peptide; 24 h at 37 °C; PBSA
Sequence of Aβ(1–40) fibrils (P05067 672-711 limits assumed): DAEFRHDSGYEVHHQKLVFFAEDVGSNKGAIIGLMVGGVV

T1 sequence (P05067 672-711 limits assumed): as above
Sequence of Aβ(1–40) fibril formation (P05067 672-711 limits assumed): as above

What does the source list for `CC[C@H](C)[C@@H]1NC(=O)[C@H]([C@@H](C)O)NC(=O)[C@H](Cc2ccc(O)cc2)NC(=O)[C@H](CCCNC(=N)N)NC(=O)[C@@H]2CCCN2C(=O)[C@H]2CCCN2C(=O)[C@H]([C@@H](C)O)NC(=O)[C@H](C(C)C)NC(=O)[C@H](C(C)C)NC(=O)[C@H](CCCCN)NC(=O)[C@H](CO)NC(=O)[C@H](CCC(N)=O)NC(=O)[C@H](CO)NC(=O)[C@H](Cc2ccc(O)cc2)NC(=O)[C@H](CO)NC(=O)[C@H](Cc2ccc(O)cc2)NC(=O)[C@@H]2CCCN2C(=O)[C@H](CO)NC(=O)[C@H](CC(C)C)NC(=O)[C@H](CC(C)C)NC(=O)[C@H](C)NC(=O)[C@H](C)NC1=O` [CG3] (cyclo(SKVVT[dP]PRYTIAALLSPYSYSQ))?
effect on size and growth rate of Aβ aggregates (DLS) (Aβ(1–40) aggregates [1]): size and growth rate of Aβ aggregates increased; particles from peptide alone (NTA) (Aβ(1–40) aggregates [2]; 1.4 μM peptide in the absence of Aβ, detection limit ~30 nm, data not shown): no detectable particles above background; initial particle number concentration relative to Aβ alone (NTA) (Aβ(1–40) aggregates [2]; 28 μM Aβ, 1.4 μM peptide, PBSA, room temperature, shortly after mixing): about 2 fold; mean hydrodynamic diameter of aggregates after 2 h (NTA) (Aβ(1–40) aggregates [2]; 28 μM Aβ, 1.4 μM peptide, number-averaged): ~ 400 nm; mean hydrodynamic diameter of aggregates shortly after mixing (NTA) (Aβ(1–40) aggregates [2]; 28 μM Aβ, 1.4 μM peptide, number-averaged, Aβ alone ~80 nm): 120 nm; solubility ([3]; aqueous buffer): > 650 µg/mL; solubility ([3]; water): > 600 µM; inhibition of ThT fluorescence at 20:1 Aβ/peptide [4]: partially inhibited; Aβ aggregate morphology by TEM (Aβ(1–40) fibrils): still a large number of fibrils, but many appeared to be shorter
